Experimental data as given in ChEMBL document CHEMBL1145814, “Antiretroviral activity of semisynthetic derivatives of glycopeptide antibiotics” (J Med Chem, 2003).
≈ marks a conversion by molar mass, not a printed value. Where “and” joins values, the source holds several entries; their conditions need not be identical. Identical values can stand only once.

Assays:
L1210 = test: Inhibitory concentration of compound against proliferation of murine lukemia cells L1210 was determined; type: functional, cell-based; conditions: Mus musculus
Summary of the method: (§1)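 (5–7.5) × 10^4 cells per well were incubated with test compound at 37 °C in a humidified CO2 atmosphere. L1210 murine leukemia cells grew for 48 h, and CEM and Molt4/clone 8 human lymphocytes grew for 72 h. Cells were then counted with a Coulter counter. IC50 is the concentration inhibiting proliferation by 50%.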

[1] = tested on: Human immunodeficiency virus 2; test: Concentration required to protect human T-lymphocytic cells against the cytopathogenicity of HIV-2; type: functional, organism-based
CCRF-CEM = test: Inhibitory concentration against proliferation of human T-lymphocytic (CEM) cells; type: functional, cell-based; summary of the method: as §1
[2] = tested on: Human immunodeficiency virus 1; test: Effective concentration of compound required to protect human T-lymphocytic cells against the cytopathogenicity of HIV-1; type: functional, organism-based
MOLT-4 = test: Inhibitory concentration of compound against proliferation of human T-lymphocytic cells MOLT-4/C8 was determined; type: functional, cell-based; summary of the method: as §1
Mus musculus [3] = species on record: Mus musculus; test: Minimal inhibitory concentration required to cause a microscopic detectable alteration of C3H/3T3 embryo murine fibroblast cell morphology; type: functional
Summary of the method: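 Uninfected C3H/3T3 murine embryo fibroblast cultures were exposed to test compound and checked microscopically for changes in cell morphology. The MIC is the concentration causing a microscopically detectable alteration of morphology.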

Mus musculus [4] = species on record: Mus musculus; test: Effective concentration of compound required to protect C3H/3T3 embryo murine fibroblasts against the MSV induced transformation; type: functional, organism-based
Summary of the method: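 Monolayer murine embryo fibroblast C3H/3T3 cultures were infected with Moloney murine sarcoma virus at 75 focus-forming units and cultured with test compound. Transformation was examined microscopically on day 6 postinfection. EC50 is the concentration protecting cells against MSV-induced transformation by 50%.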

Compound | IC50 (L1210) | EC50 [1] | IC50 (CCRF-CEM; Homo sapiens, CCRF-CEM) | IC50 (CCRF-CEM; ccrf-cem) | EC50 [2] | IC50 (MOLT-4) | EC50 ([1]; Human immunodeficiency virus 2) | EC50 ([2]; Human immunodeficiency virus 1) | MIC (Mus musculus [3]) | EC50 (Mus musculus [4]; Mus musculus, C3H/3T3) | EC50 (Mus musculus [4])
COC(=O)[C@H]1NC(=O)C2NC(=O)C(NC(=O)[C@@H]3NC(=O)[C@H]4NC(=O)[C@H](NC(=O)[C@H](N)c5ccc(O)c(c5)Oc5cc4cc(O)c5C)[C@H](O)c4ccc(cc4)Oc4cc3cc(c4OC3OC(CO[C@H]4O[C@H](C)[C@@H](O)[C@@H](O)[C@@H]4O)C(O)C(O)C3OC3OC(CO)C(O)C(O)C3OC3OCC(O)C(O)C3O)Oc3ccc(cc3)[C@H]2O[C@@H]2C[C@@H](N)[C@@H](O)[C@@H](C)O2)c2ccc(O)c(c2)-c2c(O[C@@H]3O[C@H](CO)[C@@H](O)[C@@H](O)[C@@H]3O)cc(O)cc21 (some centres not stated) | > 500 µM | – | > 500 µM | – | – | > 500 µM | > 250 µM | > 250 µM | > 100 µM | > 100 µM | –
CNC(=O)[C@@H]1NC(=O)C2NC(=O)C(NC(=O)C3NC(=O)C4NC(=O)C(Cc5ccc(c(Cl)c5)Oc5cc3cc(c5O)Oc3ccc(cc3Cl)C2O)NC(=O)C(N)c2ccc(O)c(c2)Oc2cc(O)cc4c2)c2ccc(O)c(c2)-c2c1cc(O)c(CNC1C3CC4CC(C3)CC1C4)c2O (some centres not stated) | 212 µM | – | > 250 µM | – | – | > 250 µM | 17 µM | 5 µM | > 20 µM | 9.5 µM | –
CNC(CC(C)C)C(=O)NC1C(=O)NC(CC(N)=O)C(=O)NC2C(=O)NC3C(=O)NC(C(=O)N[C@@H](C(=O)O)c4cc(O)c(CN5CCN(Cc6ccc(-c7ccccc7)cc6)CC5)c(O)c4-c4cc3ccc4O)C(O)c3ccc(cc3)Oc3cc2cc(c3O)Oc2ccc(cc2Cl)C1O (some centres not stated) | 250 µM | – | > 500 µM | – | – | > 500 µM | 12 µM | 5.5 µM | > 100 µM | 13 µM | –
CN[C@H](CC(C)C)C(=O)N[C@H]1C(=O)N[C@@H](CC(N)=O)C(=O)N[C@H]2C(=O)N[C@H]3C(=O)N[C@H](C(=O)N[C@H](C(=O)O)c4cc(O)cc(O)c4-c4cc3ccc4O)[C@H](O[C@H]3C[C@](C)(N)[C@@H](O)[C@H](C)O3)c3ccc(cc3)Oc3cc2cc(c3O[C@@H]2O[C@H](CO)[C@@H](O)[C@H](O)[C@H]2O[C@H]2C[C@](C)(N)[C@@H](O)[C@H](C)O2)Oc2ccc(cc2Cl)[C@H]1O | > 500 µM | – | > 500 µM | – | – | > 500 µM | > 250 µM | > 250 µM | > 100 µM | > 100 µM | –
CCCCc1ccc(CNCc2c(O)cc3c(c2O)-c2cc(ccc2O)C2NC(=O)C4NC(=O)C5NC(=O)C(Cc6ccc(c(Cl)c6)Oc6cc4cc(c6O)Oc4ccc(cc4Cl)C(O)C(NC2=O)C(=O)N[C@H]3C(=O)NC)NC(=O)C(N)c2ccc(O)c(c2)Oc2cc(O)cc5c2)cc1 (some centres not stated) | > 100 µM | – | > 100 µM | – | – | > 100 µM | 12 µM | 9.7 µM | 20 µM (≈ 27.7 µg/mL) | > 4 µM | –
NC1C(=O)NC2Cc3ccc(c(Cl)c3)Oc3cc4cc(c3O)Oc3ccc(cc3Cl)C(O)C3NC(=O)C(NC(=O)C4NC(=O)C(NC2=O)c2cc(O)cc(c2)Oc2cc1ccc2O)c1ccc(O)c(c1)-c1c(cc(O)c(CNC2C4CC5CC(C4)CC2C5)c1O)[C@H](C(=O)NC1C2CC4CC(C2)CC1C4)NC3=O (some centres not stated) | 202 µM | – | > 250 µM | – | – | > 250 µM | 3.5 µM | 2.5 µM | > 20 µM | 2 µM | –
COC(=O)[C@@H]1NC(=O)C2NC(=O)C(NC(=O)C(N)c3cc(Oc4ccc(CC(NC(=O)OCc5ccccc5)C(=O)O)cc4Cl)c(O)c(c3)Oc3ccc(cc3Cl)C2O)c2ccc(O)c(c2)-c2c1cc(O)c(CNC1C3CC4CC(C3)CC1C4)c2O (some centres not stated) | 181 µM | – | > 250 µM | – | – | > 250 µM | 37 µM | 17 µM | > 100 µM | 39 µM | –

Now from value to molecule, other results behind:

IC50 (L1210) | EC50 [1] | IC50 (CCRF-CEM; Homo sapiens, CCRF-CEM) | IC50 (CCRF-CEM; ccrf-cem) | EC50 [2] | IC50 (MOLT-4) | EC50 ([1]; Human immunodeficiency virus 2) | EC50 ([2]; Human immunodeficiency virus 1) | Compound | MIC (Mus musculus [3]) | EC50 (Mus musculus [4]; Mus musculus, C3H/3T3) | EC50 (Mus musculus [4])
61 µM | 3 µM and 6.3 µM | > 500 µM | > 250 µM | 1.7 µM and 3.5 µM | > 500 µM | – | – | CCCCc1ccc(CN2CCN(Cc3c(O)cc4c(c3O)-c3cc(ccc3O)C3NC(=O)C5NC(=O)C6NC(=O)C(Cc7ccc(c(Cl)c7)Oc7cc5cc(c7O)Oc5ccc(cc5Cl)C(O)C(NC3=O)C(=O)N[C@H]4C(=O)NC)NC(=O)C(N)c3ccc(O)c(c3)Oc3cc(O)cc6c3)CC2)cc1 (some centres not stated) | > 20 µM | 3.6 µM | –
136 µM | – | 106 µM | – | – | 72 µM | > 50 µM | 22 µM | CN[C@H](CC(C)C)C(=O)N[C@H]1C(=O)N[C@@H](CC(N)=O)C(=O)N[C@H]2C(=O)N[C@H]3C(=O)N[C@H](C(=O)N[C@H](C(=O)O)c4cc(O)c(CNCc5ccc(-c6ccc(Cl)cc6)cc5)c(O)c4-c4cc3ccc4O)[C@H](O[C@H]3C[C@](C)(N)[C@@H](O)[C@H](C)O3)c3ccc(cc3)Oc3cc2cc(c3O[C@@H]2O[C@H](CO)[C@@H](O)[C@H](O)[C@H]2O[C@H]2C[C@](C)(N)[C@@H](O)[C@H](C)O2)Oc2ccc(cc2Cl)[C@H]1O | > 20 µM | > 4 µM | –
41 µM | – | 35 µM | – | – | 34 µM | > 10 µM | > 10 µM | CN[C@H](CC(C)C)C(=O)N[C@H]1C(=O)N[C@@H](CC(N)=O)C(=O)N[C@H]2C(=O)N[C@H]3C(=O)N[C@H](C(=O)N[C@H](C(=O)NCc4ccc(-c5ccccc5)cc4)c4cc(O)cc(O)c4-c4cc3ccc4O)[C@H](O[C@H]3C[C@](C)(N)[C@@H](O)[C@H](C)O3)c3ccc(cc3)Oc3cc2cc(c3O[C@@H]2O[C@H](CO)[C@@H](O)[C@H](O)[C@H]2O[C@H]2C[C@](C)(N)[C@@H](O)[C@H](C)O2)Oc2ccc(cc2Cl)[C@H]1O | 4 µM (≈ 6.89 µg/mL) | > 0.8 µM | –
73 µM | – | 242 µM | – | – | > 250 µM | 17 µM | 13 µM | NC1Cc2ccc(c(Cl)c2)Oc2cc3cc(c2O)Oc2ccc(cc2Cl)C(O)C2NC(=O)C(NC(=O)C3NC(=O)C(c3cc(O)cc(Oc4cc(C5NC(=S)N(c6ccccc6)C5=O)ccc4O)c3)NC1=O)c1ccc(O)c(c1)-c1c(cc(O)c(CNC3C4CC5CC(C4)CC3C5)c1O)[C@H](C(=O)O)NC2=O (some centres not stated) | > 100 µM | 2.9 µM | –
29 µM | 5 µM and 13 µM | > 500 µM | > 250 µM | 4 µM | 108 µM | – | 3 µM | CCCCc1ccc(CN2CCN(Cc3c(O)cc4c(c3O)-c3cc(ccc3O)C3NC(=O)C5NC(=O)C6NC(=O)C(Cc7ccc(c(Cl)c7)Oc7cc5cc(c7O)Oc5ccc(cc5Cl)C(O)C(NC3=O)C(=O)N[C@H]4C(=O)NCCCN(C)C)NC(=O)C(N)c3ccc(O)c(c3)Oc3cc(O)cc6c3)CC2)cc1 (some centres not stated) | 20 µM (≈ 30.5 µg/mL) | 2.4 µM | 3.5 µM
84 µM | – | > 100 µM | – | – | > 100 µM | 3.5 µM | 4 µM | CNC(=O)[C@@H]1NC(=O)C2NC(=O)C(NC(=O)C3NC(=O)C(CC(N)=O)NC(=O)C(NC(=O)C(CC(C)C)N(C)C(=O)OC(C)(C)C)C(O)c4ccc(c(Cl)c4)Oc4cc3cc(c4O)Oc3ccc(cc3)C2O)c2ccc(O)c(c2)-c2c1cc(O)c(CN1CCN(Cc3ccc(-c4ccccc4)cc3)CC1)c2O (some centres not stated) | 20 µM (≈ 29.7 µg/mL) | > 4 µM | –
70 µM | – | > 100 µM | – | – | > 100 µM | 12 µM | 6 µM | CCCCc1ccc(CNCc2c(O)cc3c(c2O)-c2cc(ccc2O)C2NC(=O)C4NC(=O)C5NC(=O)C(Cc6ccc(c(Cl)c6)Oc6cc4cc(c6O)Oc4ccc(cc4Cl)C(O)C(NC2=O)C(=O)N[C@H]3C(=O)NC)NC(=O)C(NC(=O)OC(C)(C)C)c2ccc(O)c(c2)Oc2cc(O)cc5c2)cc1 (some centres not stated) | 20 µM (≈ 29.7 µg/mL) | > 4 µM | –
